# ChEMBL document CHEMBL1137772, “Site-activated multifunctional chelator with acetylcholinesterase and neuroprotective-neurorestorative moieties for Alzheimer's therapy” (J Med Chem, 2009)
# Activity calls are given as the source filed them. The calls are words filed in the database; no cut-off is given here.
# What was measured:
# [1] = molecular target: T1, Acetylcholinesterase (Rattus norvegicus) (UniProt P37136); assay: Inhibition of AChE in Wistar rat brain homogenates at 1 uM by Ellman's method; type: tissue-based; conditions: TDE = time-dependent effect
# T1 sequence (whole entry): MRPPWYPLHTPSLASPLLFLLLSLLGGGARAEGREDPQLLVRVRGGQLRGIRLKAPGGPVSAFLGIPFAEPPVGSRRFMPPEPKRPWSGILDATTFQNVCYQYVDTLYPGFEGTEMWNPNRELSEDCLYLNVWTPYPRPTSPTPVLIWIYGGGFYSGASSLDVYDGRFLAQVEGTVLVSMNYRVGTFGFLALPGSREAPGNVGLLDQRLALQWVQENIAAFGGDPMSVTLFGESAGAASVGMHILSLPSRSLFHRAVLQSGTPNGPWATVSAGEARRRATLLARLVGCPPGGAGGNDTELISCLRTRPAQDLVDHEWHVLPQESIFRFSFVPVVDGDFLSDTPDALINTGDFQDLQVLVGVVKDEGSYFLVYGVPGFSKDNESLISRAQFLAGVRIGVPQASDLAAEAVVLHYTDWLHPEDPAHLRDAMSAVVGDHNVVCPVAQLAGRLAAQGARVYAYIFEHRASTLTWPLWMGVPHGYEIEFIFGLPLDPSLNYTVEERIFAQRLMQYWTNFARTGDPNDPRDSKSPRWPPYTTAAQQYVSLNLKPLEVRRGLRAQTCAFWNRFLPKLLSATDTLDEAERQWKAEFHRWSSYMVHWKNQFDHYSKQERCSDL
# Outline: (§1)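 Modified Ellman method on rat brain homogenate enzymes, with acetylthiocholine as AChE substrate and butyrylthiocholine as BuChE substrate. For concentration–response, enzymes were preincubated with inhibitor for 3 h, and IC50 was obtained by nonlinear curve fitting. Mean ± SEM of three to five independent experiments, each in triplicate. The 1 µM AChE inhibition was followed as a time course.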
# [2] = molecular target: Butyrylcholinesterase (Rattus norvegicus) (UniProt Q9JKC1); assay: Inhibition of BuChE in Wistar rat brain homogenates at 1 uM by Ellman's method; type: tissue-based; conditions: TDE = time-dependent effect
# Chain of Butyrylcholinesterase (Rattus norvegicus) (Q9JKC1 as listed by the source): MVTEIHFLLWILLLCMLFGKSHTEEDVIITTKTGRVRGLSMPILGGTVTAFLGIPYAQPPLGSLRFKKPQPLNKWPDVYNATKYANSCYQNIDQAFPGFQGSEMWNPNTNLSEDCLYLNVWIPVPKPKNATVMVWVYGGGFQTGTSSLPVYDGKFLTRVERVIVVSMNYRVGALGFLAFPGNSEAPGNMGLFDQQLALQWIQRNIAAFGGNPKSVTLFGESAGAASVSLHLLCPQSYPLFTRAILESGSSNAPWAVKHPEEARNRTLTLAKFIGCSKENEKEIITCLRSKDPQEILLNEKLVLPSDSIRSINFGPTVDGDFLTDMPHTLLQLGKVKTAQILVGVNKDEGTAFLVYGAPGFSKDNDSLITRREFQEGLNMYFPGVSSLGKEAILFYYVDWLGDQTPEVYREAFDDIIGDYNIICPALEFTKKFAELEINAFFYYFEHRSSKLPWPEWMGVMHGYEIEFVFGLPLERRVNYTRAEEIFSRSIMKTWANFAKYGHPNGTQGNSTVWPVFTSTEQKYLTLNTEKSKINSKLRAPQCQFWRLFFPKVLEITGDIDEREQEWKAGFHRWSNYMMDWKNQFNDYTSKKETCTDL
# SH-SY5Y [3] = assay: Cytotoxicity against human SH-SY5Y cells assessed as cell viability at 1 uM after 48 hrs by MTT assay relative to control; type: cell-based
# Outline: (§2)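 Human SH-SY5Y neuroblastoma cells were exposed to compound for 48 h, and viability was read by MTT assay. Mean ± SEM of three independent experiments.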
# Rattus norvegicus = species: Rattus norvegicus; assay: Selectivity ratio of IC50 for BuChE to IC50 for AChE in Wistar rat brain homogenates; type: tissue-based; outline: as §1
# Butyrylcholinesterase = Butyrylcholinesterase (Rattus norvegicus, UniProt Q9JKC1); assay: Inhibition of BuChE in Wistar rat brain homogenates by Ellman's method; type: tissue-based; outline: as §1
# Chain of Butyrylcholinesterase (Q9JKC1 whole entry): as the sequence (Q9JKC1 as listed by the source) above
# [4] = molecular target: Acetylcholinesterase (Electrophorus electricus) (UniProt O42275); assay: […] of electric eel AChE-mediated drug hydrolysis assessed as release of HLA20-copper complex at 0.2 mM by UV visible spectroscopy in presence of CuSO4
# Chain of Acetylcholinesterase (Electrophorus electricus) (O42275 24-633 limits assumed): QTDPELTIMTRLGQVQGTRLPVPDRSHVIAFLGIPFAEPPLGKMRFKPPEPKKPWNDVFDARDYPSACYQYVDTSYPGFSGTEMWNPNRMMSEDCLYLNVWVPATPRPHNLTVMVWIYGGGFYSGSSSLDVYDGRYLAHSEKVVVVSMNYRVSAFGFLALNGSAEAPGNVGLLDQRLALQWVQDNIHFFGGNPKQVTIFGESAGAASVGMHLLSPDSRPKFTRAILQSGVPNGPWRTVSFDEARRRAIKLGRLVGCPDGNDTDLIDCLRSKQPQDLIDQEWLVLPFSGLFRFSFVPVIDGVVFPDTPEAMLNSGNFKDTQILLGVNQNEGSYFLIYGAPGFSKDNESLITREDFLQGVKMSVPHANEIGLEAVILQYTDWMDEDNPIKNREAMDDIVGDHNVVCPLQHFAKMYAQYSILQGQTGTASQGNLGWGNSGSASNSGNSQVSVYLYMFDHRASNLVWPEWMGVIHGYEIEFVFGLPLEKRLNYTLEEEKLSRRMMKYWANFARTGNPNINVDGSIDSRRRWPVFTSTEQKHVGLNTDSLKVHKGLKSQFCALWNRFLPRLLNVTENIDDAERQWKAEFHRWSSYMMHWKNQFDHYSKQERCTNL
# Outline: (§3)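 UV/vis absorption spectra were recorded in 5% NH4Ac, pH 7. Prochelator (0.2 mM) was activated before adding CuSO4 or FeSO4 (0.2 mM).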
# [5] = molecular target: Acetylcholinesterase (Electrophorus electricus) (UniProt O42275); assay: Induction of electric eel AChE-mediated drug hydrolysis assessed as release of HLA20-iron complex at 0.2 mM by UV visible spectroscopy in presence of FeSO4; outline: as §3
# SH-SY5Y [6] = assay: Cytotoxicity against human SH-SY5Y cells assessed as decrease in cell viability at 25 uM after 48 hrs by MTT assay relative to control; type: cell-based; outline: as §2
# SH-SY5Y [7] = assay: Cytotoxicity against human SH-SY5Y cells assessed as decrease in cell viability at 10 uM after 48 hrs by MTT assay relative to control; type: cell-based; outline: as §2
# SH-SY5Y [8] = assay: Cytotoxicity against human SH-SY5Y cells assessed as decrease in cell viability at 50 uM after 48 hrs by MTT assay relative to control; type: cell-based; outline: as §2
# Acetylcholinesterase = molecular target: T2, Acetylcholinesterase (Rattus norvegicus, UniProt P37136); assay: Inhibition of AChE in Wistar rat brain homogenates by Ellman's method; type: tissue-based; outline: as §1
# T2 sequence (P37136 whole entry): T1 sequence (whole entry)
Structure (SMILES),Activity [1],Activity [2],Activity (SH-SY5Y [3]),Ratio IC50 (Rattus norvegicus),IC50 (Butyrylcholinesterase),Activity [4],Activity [5],Activity (SH-SY5Y [6]),Activity (SH-SY5Y [7]),Activity (SH-SY5Y [8]),IC50 (Acetylcholinesterase)
C#CCN1CCN(Cc2ccc(OC(=O)N(C)C)c3ncccc23)CC1,tde,tde,Non-toxic,85,42.6 µM,Active,Active,Toxic,Non-toxic,Toxic,0.5 µM
CCN(C)C(=O)Oc1cccc([C@H](C)N(C)C)c1,tde,tde,,,,,,,,,
C#CCN1CCN(Cc2ccc(O)c3ncccc23)CC1,,,Non-toxic,,,,,87%,60%,98%,
